Experimental data from different studies.
Lines come from different studies, so protocols differ.
Target: Serine/threonine-protein kinase BRSK1 (BRSK1, Homo sapiens, UniProt Q8TDC3)
Concentration: 1 µM
One construct used (Q8TDC3 1-778): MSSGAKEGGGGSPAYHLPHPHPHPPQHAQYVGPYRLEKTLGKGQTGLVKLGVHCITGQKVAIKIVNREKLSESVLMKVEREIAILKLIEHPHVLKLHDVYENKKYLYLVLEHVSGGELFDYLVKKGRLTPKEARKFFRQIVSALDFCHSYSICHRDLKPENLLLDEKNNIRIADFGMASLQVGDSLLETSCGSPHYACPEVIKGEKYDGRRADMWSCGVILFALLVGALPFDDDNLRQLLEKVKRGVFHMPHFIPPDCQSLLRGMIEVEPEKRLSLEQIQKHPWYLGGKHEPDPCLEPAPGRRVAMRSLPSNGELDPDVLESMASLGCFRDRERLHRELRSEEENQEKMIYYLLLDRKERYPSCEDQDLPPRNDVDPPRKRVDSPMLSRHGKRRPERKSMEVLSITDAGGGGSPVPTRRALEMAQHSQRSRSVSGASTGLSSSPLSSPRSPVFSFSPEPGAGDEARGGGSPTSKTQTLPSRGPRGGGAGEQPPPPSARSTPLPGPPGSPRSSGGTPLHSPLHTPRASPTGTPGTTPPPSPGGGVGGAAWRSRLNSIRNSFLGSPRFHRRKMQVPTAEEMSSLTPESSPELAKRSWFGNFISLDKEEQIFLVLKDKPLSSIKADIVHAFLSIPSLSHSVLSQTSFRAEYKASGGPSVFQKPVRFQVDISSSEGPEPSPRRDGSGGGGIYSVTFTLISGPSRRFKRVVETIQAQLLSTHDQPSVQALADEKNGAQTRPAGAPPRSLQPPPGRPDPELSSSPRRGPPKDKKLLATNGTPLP

SMILES	read-out	method	remaining binding [%]
CO[C@@H](C)c1c(Nc2ccc([C@@H](N(C)C(=O)C3CCS(=O)(=O)CC3)C(F)(F)F)cc2)cnc2cc(Cl)nn12	cell-free assay	competition with immobilised ligand	93
CN(C)c1nccc(-c2cnn3ncccc23)n1	binding		100
Cc1cnc(Nc2ccc(C(=O)N3CCC(N4CCCC4)CC3)cc2)nc1-c1cc2ccccc2s1	binding	competition with immobilised ligand	100
C[C@H]1CCN(c2nccc(-c3cnn4ncccc34)n2)C1	binding		98
Nc1ncc2c(n1)-c1c([nH]c3ccc(C#CC4CC4)cc13)CCCC2	binding	competition with immobilised ligand	87
CN(C)c1ncc(F)c(-c2cnn3ncccc23)n1	binding		87
CC(=O)c1c(NS(C)(=O)=O)c2cc(-c3ccc(Cl)cc3)c(-c3ccc(Cl)cc3Cl)nc2n(C)c1=O	cell-free assay	competition with immobilised ligand	99
C=CC(=O)N1CCC(C(=O)NCC(=O)N2CCN(c3nc(-c4cnc(N)nc4C(F)F)nc(N4CCOCC4)n3)CC2)CC1	binding	competition with immobilised ligand	100
c1cnn2ncc(-c3ccnc(N4CCC45COC5)n3)c2c1	binding		82
CCN1CCN(Cc2ccc(C(=O)Nc3ccc(C)c(Oc4ccc5c(c4)CC(=O)N5)c3)cc2C(F)(F)F)CC1	binding	competition with immobilised ligand	94
COc1cnc(Nc2cccc(S(N)(=O)=O)c2)nc1N1CCN(c2ccccc2)CC1	binding	competition with immobilised ligand	96
O=C(O)[C@@H]1[C@@H](Cn2nnc3ccccc3c2=O)CC[C@H]1C(=O)c1ccc(OCCC2CCOCC2)cc1	cell-free assay	competition with immobilised ligand	100
CNC(=O)[C@@H]1CC[C@@H](n2c(-c3ccc4cnccc4c3)nc3ccc(C(=O)NCc4cccc(C(N)=O)c4)cc32)C1	binding	competition with immobilised ligand	100
O=C(NCC1CCOCC1)c1n[nH]cc1NC(=O)c1c(F)cccc1F	binding	competition with immobilised ligand	100
COc1cc(-c2cn(C3CCc4ccccc4N(CC(F)(F)F)C3=O)nn2)ccc1-n1ccc(C)n1 (stereo not shown)	cell-free assay	competition with immobilised ligand	81
O=C(NCCCN1CCOCC1)c1ccc(Nc2nccc(-c3cc4ccccc4s3)n2)cc1	binding	competition with immobilised ligand	70
C[C@H](c1cccc(C#N)c1)n1cc(Cl)cc(C(N)=O)c1=N	cell-free assay	competition with immobilised ligand	68
Cc1cnn2ncc(-c3ccnc(N(C)C)n3)c2c1	binding		81
CN(c1ccnc(CNc2nc(Nc3ccc4c(c3)CC(=O)N4)ncc2C(F)(F)F)n1)S(C)(=O)=O	cell-free assay	competition with immobilised ligand	43
N[C@H]1CCN(c2nccc(-c3cnn4ncccc34)n2)C1	binding		81
Cc1nccc(COC(=O)N2C[C@@H]3[C@@H](CNC(=O)c4ccc5[nH]nnc5c4)[C@@H]3C2)n1	cell-free assay	competition with immobilised ligand	100
O=C(c1ccc(Nc2ncc(Cl)c(-c3cc4ccccc4s3)n2)cc1)N1CCC(N2CCCC2)CC1	binding	competition with immobilised ligand	32
